Experimental data published in ChEMBL document CHEMBL1134649, “Syntheses and structure--activity relationships of novel apio and thioapio dideoxydidehydronucleosides as anti-HCMV agents” (J Med Chem, 2001).
Values after ≈ are worked out from the molar mass of the structure shown.

Key:
Human betaherpesvirus 5 [1] = assay: Antiviral activity was determined against Human cytomegalovirus (HCMV) strain AD-169 using CPE inhibition assay; format: functional, organism-based
Summary of the method: (§1)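 HEL cells in stationary phase were infected at 2–4 CCID50 per well and the virus was adsorbed 2 h at 37 °C. Unadsorbed virus was removed and compound in MEM/2% FBS was added, in duplicate per concentration, for 6 days. CPE was read either microscopically (70% ethanol fixation, Giemsa stain) or by fluorescein diacetate fluorescence (485/538 nm). EC50 was taken from semilog plots of %CPE against concentration.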

Human betaherpesvirus 5 [2] = assay: Antiviral activity was determined against Human cytomegalovirus (HCMV) strain Davis using CPE inhibition assay; format: functional, organism-based; summary of the method: as §1
HEL 299 = assay: Cytotoxic concentration of compound was tested against HEL299(human embryonic lung fibroblast) cells using cytotoxic assay; format: functional
Summary of the method: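 Run as a mock-infected control alongside the antiviral assay in HEL cells, with the same 6-day incubation in MEM/2% FBS. Viability was read by propidium iodide fluorescence in place of fluorescein diacetate. CC50 is the concentration giving 50% loss of viability.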

Row | EC50 (Human betaherpesvirus 5 [1]) | EC50 (Human betaherpesvirus 5 [2]) | SMILES | CC50 (HEL 299)
1 | 44.1 µg/mL (≈ 131 µM) | 27.2 µg/mL (≈ 80.9 µM) | O=c1[nH]c(=O)n(C2C=C(CO)CO2)cc1I (stereo not given) | > 100 µg/mL
2 | 11.7 µg/mL (≈ 55.7 µM) | > 33.3 µg/mL | O=c1ccn(C2C=C(CO)CO2)c(=O)[nH]1 (stereo not given) | 33.3 µg/mL (≈ 158 µM)
3 | 6.9 µg/mL (≈ 30.2 µM) | 2.81 µg/mL (≈ 12.3 µM) | O=c1[nH]c(=O)n(C2C=C(CO)CO2)cc1F (stereo not given) | > 100 µg/mL
4 | 41.7 µg/mL (≈ 170 µM) | 25.1 µg/mL (≈ 103 µM) | O=c1[nH]c(=O)n(C2C=C(CO)CO2)cc1Cl (stereo not given) | 63.3 µg/mL (≈ 259 µM)
5 | 33.7 µg/mL (≈ 117 µM) | 25.4 µg/mL (≈ 87.9 µM) | O=c1[nH]c(=O)n(C2C=C(CO)CO2)cc1Br (stereo not given) | > 100 µg/mL
6 | 33.3 µg/mL (≈ 149 µM) | 16.6 µg/mL (≈ 74 µM) | Cc1cn(C2C=C(CO)CO2)c(=O)[nH]c1=O (stereo not given) | > 100 µg/mL

Second part, the compound before the results:

Row | SMILES | EC50 (Human betaherpesvirus 5 [1]) | EC50 (Human betaherpesvirus 5 [2]) | CC50 (HEL 299)
7 | Nc1nc2c(ncn2COC(CO)CO)c(=O)[nH]1 [GANCICLOVIR] | 1.09 µg/mL (≈ 4.27 µM) | 0.61 µg/mL (≈ 2.39 µM) | > 10 µg/mL
8 | Cc1cn(C2C=C(CO)CS2)c(=O)[nH]c1=O (stereo not given) | > 100 µg/mL | > 100 µg/mL | > 100 µg/mL
9 | O=C(O)P(=O)(O)O [FOSCARNET] | 64.9 µg/mL (≈ 515 µM) | 38.7 µg/mL (≈ 307 µM) | > 300 µg/mL
10 | O=c1ccn(C2C=C(CO)CS2)c(=O)[nH]1 (stereo not given) | > 100 µg/mL | > 100 µg/mL | > 100 µg/mL
